Source: publication PMC4048812 (The Biochemical journal, 2013)
“And” between values parts separate entries of the source, which are not always exact repeats. Identical values can stand only once. “Also recorded” adds a separate entry of the source. Each block holds one compound with its values, some of them ahead of it. Where no end group is shown, it is not given here.

Experiments:
EGFR kinase domain [1] = biological target: T1, EGFR kinase domain (Homo sapiens, UniProt P00533); experiment: Radiometric kinase assay of Tail Peptide A phosphorylation; assay type: biochemical
Method in brief: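 Buffer was 15 mM Tris pH 7.5, 0.02% v/v polysorbate 20, 10 mM MgCl2. A non-phosphorylatable test peptide (substrate Tyr→Ala) was added at varied concentrations. After 10 min at room temperature, reactions were quenched with 0.5% v/v phosphoric acid, spotted on phosphocellulose filters, washed, and scintillation-counted (four replicate filters).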

EGFR [2] = conditions: ref [16],[17]; cited from earlier work
[3] = biological target: EGFR kinase domain (residues 672-998) (Homo sapiens, UniProt P00533); experiment: Enzyme-coupled kinase assay, wild type EGFR kinase domain; assay type: biochemical
EGFR kinase domain [4] = biological target: T1, EGFR kinase domain; experiment: Immunoblot analysis of EGFR kinase domain autophosphorylation; assay type: biochemical; conditions: 0-60 μM Peptide C; 800 nM EGFR kinase domain; 500 μM ATP; pH 7.5; 1 minute; room temperature; minimum of three replicates
[5] = biological target: I682Q and V924R EGFR kinase domains (Homo sapiens, UniProt P00533, V948R); experiment: Enzyme-coupled kinase assay, pair I682Q and V924R; assay type: biochemical; conditions: 1 μM each
Method in brief: (§1)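 Spectrophotometric enzyme-coupled kinase assay using N-terminally His6-tagged EGFR kinase domain (residues 672-998); mutants were made by site-directed mutagenesis and sequence-confirmed. Total kinase domain was 2 μM, with 1 μM of each mutant when paired. The test peptide substrate was titrated with 500 μM ATP in 10 mM MgCl2, 20 mM Tris pH 7.5 at room temperature. Specific rates came from at least triplicates; for pairs, Hill coefficients came from variable-slope log(agonist)-response fits.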

EGFR [6] = conditions: reported value, cited from earlier work
[7] = test system: wild type EGFR kinase domain; experiment: Transmission electron microscopy with wild type EGFR kinase domain; conditions: TEM
Method in brief: (§2)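 Test peptide at varied concentrations, without or with 2 μM wild-type or I682Q His-tagged EGFR kinase domain (residues 672-998), in 10 mM Tris pH 7.5, 20 mM NaCl, 0.02% v/v polysorbate 20. Samples were incubated about 10 min at room temperature, then adsorbed onto Formvar carbon-coated copper grids. Grids were negatively stained with three applications of 1% w/v uranyl acetate and imaged by transmission electron microscopy.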

I682Q EGFR kinase domain [8] = experiment: Transmission electron microscopy with I682Q EGFR kinase domain; conditions: different concentrations of Peptide C; 2 μM I682Q EGFR kinase domain; TEM
Method in brief: as §2

I682Q EGFR kinase domain [9] = experiment: Enzyme-coupled kinase assay, I682Q mutant alone; assay type: biochemical; conditions: 2 μM kinase domain; titration of Peptide C; 500 μM ATP; pH 7.5; room temperature
Method in brief: as §1

V924R EGFR kinase domain = experiment: Enzyme-coupled kinase assay, V924R mutant alone; assay type: biochemical; conditions: 2 μM kinase domain; titration of Peptide C; 500 μM ATP; pH 7.5; room temperature
Method in brief: as §1

[10] = biological target: I682Q/D813N and V924R EGFR kinase domains (Homo sapiens, UniProt P00533, V948R); experiment: Enzyme-coupled kinase assay, pair I682Q/D813N and V924R; assay type: biochemical; conditions: I682Q/D813N with V924R, 1 μM each; minimum of three replicates
Method in brief: as §1

[11] = Dynamic light scattering of Peptide C; assay type: physicochemical; conditions: DLS, 25° C
Method in brief: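 Test peptide at 1 mM, prepared in water, in 20 mM NaCl, or in assay buffer (15 mM Tris pH 7.5, 0.02% v/v polysorbate 20, 20 mM NaCl). DLS was run at 25° C with a 60 mW laser at 15% power and a 90° detection angle. Buffer components were filtered beforehand; the peptide itself was not filtered.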

[12] = Transmission electron microscopy of Peptide C alone; assay type: physicochemical; conditions: 20, 40 and 80 μM, TEM
Method in brief: as §2

[13] = Peptide C (2 μM EGFR) vs Tyrsub (8 μM EGFR)

EC50 (EGFR kinase domain [1]): 45 µM
Compound: RAHEEIAHFFFAKKK [Peptide C variant]

Compound: protamine
aggregation and activation of EGFR (EGFR [2]): can aggregate and activate EGFR in an apparently cooperative manner

Compound: poly-arginine
aggregation and activation of EGFR (EGFR [2]): can aggregate and activate EGFR in an apparently cooperative manner

Compound: CCCCCCCCCCCCC/C=C/[C@@H](O)[C@@H](N)CO [sphingosine]
aggregation and activation of EGFR (EGFR [2]): can aggregate and activate EGFR in an apparently cooperative manner

Compound: poly-lysine
aggregation and activation of EGFR (EGFR [2]): can aggregate and activate EGFR in an apparently cooperative manner

Compound: RAHEEIYHFFFAKKK [Peptide C]
kcat, fold higher than for Tail Peptide A ([3]; Peptide C (2 μM EGFR) vs Tail Peptide A (8 μM EGFR)): roughly eight | catalytic efficiency (kcat/KM), fold higher than for Tyrsub [3, 13]: ~760 fold | kcat, fold higher than for Tyrsub [3, 13]: roughly eight | Hill coefficient (nH) ([3]; wild type kinase domain, 2 μM, 500 μM ATP, pH 7.5, room temperature, Hill equation fit, minimum of three replicates): ~ 2.8 and ~3 | Tyr-845 phosphorylation (EGFR kinase domain [4]): increases in a dose-dependent manner | Tyr-974 phosphorylation (EGFR kinase domain [4]): same dose-dependent increase in phosphorylation | Tyr-992 phosphorylation (EGFR kinase domain [4]): same dose-dependent increase in phosphorylation | catalysis relative to wild type kinase domain ([5]; I682Q and V924R combined, 500 μM ATP, pH 7.5, room temperature): about 60% | Hill coefficient (nH) ([5]; I682Q with V924R, minimum of three replicates): ~ 3.0 | Km (EGFR [6]; ref [5],[9]): 128 µM | catalytic efficiency, kcat/KM, fold higher than for Tail Peptide A (EGFR [6]; ref [9]): ~ 26 fold | small, dispersed EGFR aggregates ([7]; 20 μM Peptide C, 2 μM EGFR kinase domain): also observed | small, dispersed EGFR aggregates ([7]; 80 μM Peptide C, 2 μM EGFR kinase domain): not observed | fibrils and globular aggregates with EGFR kinase domain ([7]; 20 and 80 μM Peptide C, 2 μM EGFR kinase domain, about 10 minutes): forms fibrils in the presence of EGFR; also recorded: Fibrils similar to those formed by Peptide C alone as well as globular aggregates localized near the fibrils are observed | fibril edges with EGFR kinase domain ([7]; Peptide C with 2 μM EGFR kinase domain): the fibril edges are less defined; also recorded: appear less crisp | appearance with I682Q EGFR kinase domain compared with wild type (I682Q EGFR kinase domain [8]): appear indistinguishable from wild type | activating properties with I682Q alone (I682Q EGFR kinase domain [9]): entirely abrogated | activating properties with V924R alone (V924R EGFR kinase domain): entirely abrogated | Hill coefficient (nH) [10]: ~ 2.5 | aggregation ([11]; 1 mM in 20 mM sodium chloride): aggregation to an intermediate degree between the aqueous solution and the buffered samples | aggregation ([11]; 1 mM in water): limited aggregation | hydrodynamic radius ([11]; 1 mM in water, polydisperse distribution): 1-10 nm | fibril length ([12]; 10 mM Tris, pH 7.5, 20 mM NaCl, 0.02% polysorbate 20): several hundreds | dependence of fibril morphology on concentration [12]: appears to be independent of Peptide C concentration | globular aggregates [12]: Globular aggregates closely associated with the fibrils are also observed
